Converted amounts (≈) assume the structure as drawn. “And” between values parts separate entries of the source, which are not always exact repeats. Equal values may be shown once.
Legend:
[1] = Number of mice which show positive phototoxic reaction in 5 mice at peroral dose; type: functional, Mus musculus
Summary of the method: (§1)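 Depilated female CD-1 mice got a single oral (gavage) or subcutaneous dose, then UVA (320–400 nm) exposure for 3 h starting 1 h post-dose. This was repeated for up to 4 consecutive days. Initial doses were 30, 100 and 300 mg/kg. PTD50 was derived by probit. First day of positive reaction and no-effect dose were taken from the raw data.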

[2] = Minimum inhibitory concentration (MIC) against gram negative bacteria Prot. rettgeri M-1771.; type: functional, Providencia rettgeri
Summary of the method: (§2)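 MICs were determined by standard broth microtitration against 11 Gram-positive and Gram-negative organisms, in µg/mL. Values come from duplicate or triplicate experiments and are accurate to ±50%.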

Streptococcus pyogenes [3] = test: In vivo efficacy (s.c.) against Streptococcus pyogenes C-203 in mouse protection test; type: functional
Summary of the method: (§3)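 Acute lethal systemic infections in female Charles River CD-1 mice. A single dose was given at challenge, orally by gavage or by subcutaneous injection. PD50 (median protective dose, mg/kg) was determined.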

Streptococcus pneumoniae [4] = test: In vivo efficacy (s.c.) against Streptococcus pneumoniae SV-1 in mouse protection test; type: functional; summary of the method: as §3
Mus musculus [5] = test: Maximum tolerance dose was measured for phototoxic skin reaction by po administration; type: functional
Streptococcus pneumoniae [6] = test: In vivo efficacy (orally) against Streptococcus pneumoniae SV-1 in mouse protection test; type: functional; summary of the method: as §3
Mus musculus [7] = test: (§4) Maximum tolerance dose was measured for phototoxic skin reaction by sc administration; type: functional; summary of the method: as §1
Escherichia coli [8] = test: Minimum inhibitory concentration (MIC) against gram negative bacteria Escherichia coli Vogel.; type: functional; summary of the method: as §2
Mus musculus [9] = species on record: Mus musculus; test: Dose required to induce phototoxic reaction in 50% of mice by probit method at different dosage forms.; type: functional
Pseudomonas aeruginosa [10] = test: In vivo efficacy (orally) against Pseudomonas aeruginosa in mouse protection test; type: functional; summary of the method: as §3
Staphylococcus aureus [11] = test: Minimum inhibitory concentration (MIC) against gram positive bacteria Staphylococcus aureus H-228.; type: functional; summary of the method: as §2
Streptococcus pyogenes [12] = test: In vivo efficacy (orally) against Streptococcus pyogenes C-203 in mouse protection test; type: functional; summary of the method: as §3
[13] = Number of mice which show positive phototoxic reaction in 5 mice at subcutaneous dose; type: functional, Mus musculus; summary of the method: as §1
Enterococcus faecalis = test: Minimum inhibitory concentration (MIC) against gram positive bacteria Streptococcus faecalis MGH-2.; type: functional; summary of the method: as §2
Escherichia coli [14] = test: In vivo efficacy in mouse protection test in Escherichia coli Vogel administered by subcutaneous injection.; type: functional; summary of the method: as §3
Streptococcus pneumoniae [15] = test: Minimum inhibitory concentration (MIC) against gram positive bacteria Streptococcus pneumoniae SV-1.; type: functional; summary of the method: as §2
Streptococcus pyogenes [16] = test: Minimum inhibitory concentration (MIC) against gram positive bacteria Streptococcus pyogenes C-203.; type: functional; summary of the method: as §2
Escherichia coli [17] = test: Minimum inhibitory concentration (MIC) against gram negative bacteria Escherichia coli H-560.; type: functional; summary of the method: as §2
Mus musculus [18] = test: Days of the first positive reaction in […] mice after sc administration; type: functional
Summary of the method: (§5)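 Phototoxic skin reaction test in depilated female CD-1 mice. A single oral dose (gavage) or subcutaneous dose was given, followed 1 h later by 3 h of UVA exposure (320–400 nm). The regimen was repeated for up to 4 consecutive days, with initial doses of 30, 100 and 300 mg/kg. PTD50 was derived by the probit method. The first day of positive reaction and the no-effect dose were taken from the raw data.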

Klebsiella pneumoniae = test: Minimum inhibitory concentration (MIC) against gram negative bacteria Klebsiella pneumoniae MGH-2.; type: functional; summary of the method: as §2
Mus musculus [19] = test: Dose required to induce phototoxic reaction in 50% of mice by […] reactions at different dosage forms after sc administration; type: functional; summary of the method: as §5
Mus musculus [20] = test: as §4; type: functional; summary of the method: as §1; remark: listed apart in the source
Pseudomonas aeruginosa [21] = test: Minimum inhibitory concentration (MIC) against gram negative bacteria Pseudomonas aeruginosa UI-18.; type: functional; summary of the method: as §2
Escherichia coli [22] = test: In vivo efficacy in mouse protection test in Escherichia coli Vogel dose administered orally by gavage.; type: functional; summary of the method: as §3
Mus musculus [23] = species on record: Mus musculus; test: Dose which has no effect to induce phototoxic reaction in 50% of mice by probit method.; type: functional
Mus musculus [24] = test: Compound's dose which has no effect to induce phototoxic reaction in 50% of mice by […] reactions after sc administration; type: functional; summary of the method: as §5
Pseudomonas aeruginosa [25] = test: In vivo efficacy (s.c.) against Pseudomonas aeruginosa in mouse protection test; type: functional; summary of the method: as §3
Staphylococcus aureus [26] = test: Minimum inhibitory concentration (MIC) against gram positive bacteria Staphylococcus aureus UC-76.; type: functional; summary of the method: as §2
[27] = Escherichia coli, read-out: MIC
[28] = Staphylococcus aureus, read-out: MIC

## O=C(O)c1cn(C2CC2)c2cc(N3CCNCC3)c(F)cc2c1=O [CIPROFLOXACIN]
[1]
  No. of pos rxns: 0
[2]
  MIC: 0.1 µg/mL (≈ 0.302 µM)
[2]; Providencia rettgeri, read-out: MIC
  MIC: 0.1 µg/mL (≈ 0.302 µM)
Streptococcus pyogenes [3]
  PD50: 19 mg/kg
Streptococcus pyogenes [3]; Streptococcus pyogenes, sc, read-out: PD50
  ED50: 19 mg/kg
Streptococcus pneumoniae [4]
  PD50: 29 mg/kg
Streptococcus pneumoniae [4]; Streptococcus pneumoniae, sc, read-out: PD50
  ED50: 29 mg/kg
Mus musculus [5]
  MTD: 300 mg/kg
Streptococcus pneumoniae [6]
  PD50: 260 mg/kg
Streptococcus pneumoniae [6]; Streptococcus pneumoniae, po, read-out: PD50
  ED50: 260 mg/kg
Mus musculus [7]
  MTD: 100 mg/kg
Escherichia coli [8]
  MIC: 0.025 µg/mL (≈ 0.0754 µM)
Escherichia coli [8]; [27]
  MIC: 0.025 µg/mL (≈ 0.0754 µM)
Mus musculus [9]
  PTD50: >300 mg kg-1 and 172
Pseudomonas aeruginosa [10]
  PD50: 25 mg/kg
Pseudomonas aeruginosa [10]; Pseudomonas aeruginosa, po, read-out: PD50
  ED50: 25 mg/kg
Staphylococcus aureus [11]
  MIC: 1.6 µg/mL (≈ 4.83 µM)
Staphylococcus aureus [11]; [28]
  MIC: 1.6 µg/mL (≈ 4.83 µM)
Streptococcus pyogenes [12]
  PD50: 180 mg/kg
Streptococcus pyogenes [12]; Streptococcus pyogenes, po, read-out: PD50
  ED50: 180 mg/kg
[13]
  No. of pos rxns: 5
Enterococcus faecalis
  MIC: 1.6 µg/mL (≈ 4.83 µM)
Enterococcus faecalis; Enterococcus faecalis, read-out: MIC
  MIC: 1.6 µg/mL (≈ 4.83 µM)
Escherichia coli [14]
  PD50: 0.25 mg/kg
Escherichia coli [14]; Escherichia coli, sc, read-out: PD50
  ED50: 0.25 mg/kg
Streptococcus pneumoniae [15]
  MIC: 0.8 µg/mL (≈ 2.41 µM)
Streptococcus pneumoniae [15]; Streptococcus pneumoniae, read-out: MIC
  MIC: 0.8 µg/mL (≈ 2.41 µM)
Streptococcus pyogenes [16]
  MIC: 0.4 µg/mL (≈ 1.21 µM)
Streptococcus pyogenes [16]; Streptococcus pyogenes, read-out: MIC
  MIC: 0.4 µg/mL (≈ 1.21 µM)
Escherichia coli [17]
  MIC: 0.025 µg/mL (≈ 0.0754 µM)
Escherichia coli [17]; [27]
  MIC: 0.025 µg/mL (≈ 0.0754 µM)
Mus musculus [18]
  Day of first positve reaction: 2
Klebsiella pneumoniae
  MIC: 0.05 µg/mL (≈ 0.151 µM)
Klebsiella pneumoniae; Klebsiella pneumoniae, read-out: MIC
  MIC: 0.05 µg/mL (≈ 0.151 µM)
Mus musculus [19]
  PTD50: 172 mg/kg
Mus musculus [20]
  MTD: 100 mg/kg
Pseudomonas aeruginosa [21]
  MIC: 0.2 µg/mL (≈ 0.604 µM)
Pseudomonas aeruginosa [21]; Pseudomonas aeruginosa, read-out: MIC
  MIC: 0.2 µg/mL (≈ 0.604 µM)
Escherichia coli [22]
  PD50: 1.2 mg/kg
Escherichia coli [22]; Escherichia coli, po, read-out: PD50
  ED50: 1.2 mg/kg
Mus musculus [23]
  No effect dose: 300 mg kg-1 and 100
Mus musculus [24]
  No effect dose: 100 mg/kg
Pseudomonas aeruginosa [25]
  PD50: 5 mg/kg
Pseudomonas aeruginosa [25]; Pseudomonas aeruginosa, sc, read-out: PD50
  ED50: 5 mg/kg
Staphylococcus aureus [26]
  MIC: 0.1 µg/mL (≈ 0.302 µM)
Staphylococcus aureus [26]; [28]
  MIC: 0.1 µg/mL (≈ 0.302 µM)

Reference: ChEMBL document CHEMBL1125291, “New 8-(trifluoromethyl)-substituted quinolones. The benefits of the 8-fluoro group with reduced phototoxic risk” (1992)
